Values belong to the molecule of their own block, whether it stands above or below them. Active and inactive are the calls of the source. No cut-off for these calls is given here.
Tests used:
[1] = tested on: Rtt109 (Saccharomyces cerevisiae); assay: Inhibition of Vps75-stimulated recombinant Saccharomyces cerevisiae 6xHis-tagged histone acetyltransferase Rtt109 using H3n21 peptide and acetyl-coenzyme A as substrate assessed as release of CoA at 0.3 to 10 uM preincubated for 5 mins with H3n21 followed by acetyl-coenzyme A addition measured …
[2] = biological target: Histone acetyltransferase p300 (Homo sapiens) (UniProt Q09472); assay: Inhibition of N-terminal 6xHis-Flag epitope-tagged histone acetyltransferase p300 catalytic domain (1195 to 1810) (unknown origin) expressed in Escherichia coli BL21 using acetyl-coenzyme A as substrate assessed as release of coenzyme A incubated for 5 mins prior to acetyl-coenzyme A addition measured every 2 mins for 10 mins by ThioGlo1 assay
Histone acetyltransferase p300 (Homo sapiens), sequence (Q09472 whole entry, the tested form may be a part): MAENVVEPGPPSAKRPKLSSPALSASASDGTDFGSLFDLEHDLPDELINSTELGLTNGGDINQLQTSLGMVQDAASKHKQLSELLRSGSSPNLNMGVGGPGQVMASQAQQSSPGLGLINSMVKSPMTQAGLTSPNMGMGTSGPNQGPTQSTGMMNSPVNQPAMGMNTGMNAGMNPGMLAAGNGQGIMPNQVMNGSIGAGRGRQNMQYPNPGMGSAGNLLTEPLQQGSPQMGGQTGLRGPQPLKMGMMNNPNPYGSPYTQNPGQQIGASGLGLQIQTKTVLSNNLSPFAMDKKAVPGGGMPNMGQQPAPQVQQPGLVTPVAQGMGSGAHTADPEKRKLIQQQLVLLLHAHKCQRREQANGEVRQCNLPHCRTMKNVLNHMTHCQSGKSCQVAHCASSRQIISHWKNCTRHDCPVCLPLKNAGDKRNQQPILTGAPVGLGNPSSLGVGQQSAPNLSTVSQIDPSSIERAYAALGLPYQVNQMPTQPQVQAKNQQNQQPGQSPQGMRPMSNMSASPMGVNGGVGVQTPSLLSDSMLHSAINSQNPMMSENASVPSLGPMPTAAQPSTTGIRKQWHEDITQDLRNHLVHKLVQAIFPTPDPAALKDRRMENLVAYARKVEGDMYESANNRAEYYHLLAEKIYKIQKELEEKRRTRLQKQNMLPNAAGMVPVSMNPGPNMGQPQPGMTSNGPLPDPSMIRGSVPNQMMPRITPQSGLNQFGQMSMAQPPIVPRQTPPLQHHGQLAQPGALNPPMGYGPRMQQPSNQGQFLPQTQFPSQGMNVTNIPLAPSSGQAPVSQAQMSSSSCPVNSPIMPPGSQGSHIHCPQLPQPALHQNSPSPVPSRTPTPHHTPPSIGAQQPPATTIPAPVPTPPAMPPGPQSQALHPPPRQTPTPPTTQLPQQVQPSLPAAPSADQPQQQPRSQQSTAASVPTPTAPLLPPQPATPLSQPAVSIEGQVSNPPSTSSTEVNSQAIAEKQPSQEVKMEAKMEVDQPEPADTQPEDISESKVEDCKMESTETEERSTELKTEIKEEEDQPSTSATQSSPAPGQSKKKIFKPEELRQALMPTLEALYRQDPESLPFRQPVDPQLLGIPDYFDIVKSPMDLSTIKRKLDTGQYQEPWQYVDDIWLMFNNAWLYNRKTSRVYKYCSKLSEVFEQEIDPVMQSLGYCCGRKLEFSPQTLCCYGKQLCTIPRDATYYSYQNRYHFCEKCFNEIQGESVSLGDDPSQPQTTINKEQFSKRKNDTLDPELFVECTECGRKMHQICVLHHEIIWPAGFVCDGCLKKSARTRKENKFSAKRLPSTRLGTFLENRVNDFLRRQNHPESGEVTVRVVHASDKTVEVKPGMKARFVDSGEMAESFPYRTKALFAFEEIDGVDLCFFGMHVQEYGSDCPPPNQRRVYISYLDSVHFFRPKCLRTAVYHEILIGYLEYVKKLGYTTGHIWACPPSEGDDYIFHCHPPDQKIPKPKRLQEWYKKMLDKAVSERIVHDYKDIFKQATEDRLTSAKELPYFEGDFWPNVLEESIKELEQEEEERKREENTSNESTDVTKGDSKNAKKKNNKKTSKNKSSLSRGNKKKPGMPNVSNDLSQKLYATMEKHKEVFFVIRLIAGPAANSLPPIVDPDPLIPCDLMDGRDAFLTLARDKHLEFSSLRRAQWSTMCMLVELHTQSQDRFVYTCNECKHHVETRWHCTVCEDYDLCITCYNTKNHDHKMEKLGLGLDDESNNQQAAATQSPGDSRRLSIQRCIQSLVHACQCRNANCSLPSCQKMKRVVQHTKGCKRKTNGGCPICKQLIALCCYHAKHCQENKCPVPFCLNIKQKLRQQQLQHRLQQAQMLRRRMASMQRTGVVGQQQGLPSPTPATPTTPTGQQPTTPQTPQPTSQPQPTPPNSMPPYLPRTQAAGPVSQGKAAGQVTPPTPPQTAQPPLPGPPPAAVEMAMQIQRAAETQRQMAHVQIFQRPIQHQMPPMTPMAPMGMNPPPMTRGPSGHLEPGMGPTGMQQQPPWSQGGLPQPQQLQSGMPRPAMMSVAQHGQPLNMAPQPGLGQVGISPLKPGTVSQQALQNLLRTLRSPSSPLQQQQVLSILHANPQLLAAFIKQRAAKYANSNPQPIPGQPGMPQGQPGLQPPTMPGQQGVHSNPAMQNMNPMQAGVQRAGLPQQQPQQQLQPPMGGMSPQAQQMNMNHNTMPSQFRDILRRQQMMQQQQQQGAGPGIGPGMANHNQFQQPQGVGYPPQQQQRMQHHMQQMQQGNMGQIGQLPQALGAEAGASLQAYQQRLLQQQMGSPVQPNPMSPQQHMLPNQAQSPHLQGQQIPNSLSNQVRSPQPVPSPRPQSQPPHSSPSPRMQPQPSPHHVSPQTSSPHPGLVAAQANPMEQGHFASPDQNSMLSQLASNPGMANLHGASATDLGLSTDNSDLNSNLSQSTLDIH
In short: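 p300 (15 µg/ml) or Gcn5 (3.1 µg/ml, 61 nM) with 15 µM H3n21 peptide. Pre-incubated 5 min at 30°C with compound (up to 100 µM) or DMSO. Started with 30 µM acetyl-CoA. Released CoA quantified every 2 min over the first 10 min. Rates from linear regression of product versus time.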

Candida albicans [3] = assay: Inhibition of histone acetyltransferase Rtt109 in Candida albicans assessed as camptothecin-induced DNA damage
[4] = biological target: Histone acetyltransferase RTT109 (Saccharomyces cerevisiae) (UniProt Q07794); assay: Irreversible inhibition of Vps75-stimulated recombinant Saccharomyces cerevisiae 6xHis-tagged histone acetyltransferase Rtt109 using H3n21 peptide as substrate assessed as release of coenzyme A at […] after 4 hrs by 10 fold dilution assay relative to control; parameters: scale not given: the % may be the effect or the level left
Histone acetyltransferase RTT109 (Saccharomyces cerevisiae), sequence (Q07794 whole entry, looked up): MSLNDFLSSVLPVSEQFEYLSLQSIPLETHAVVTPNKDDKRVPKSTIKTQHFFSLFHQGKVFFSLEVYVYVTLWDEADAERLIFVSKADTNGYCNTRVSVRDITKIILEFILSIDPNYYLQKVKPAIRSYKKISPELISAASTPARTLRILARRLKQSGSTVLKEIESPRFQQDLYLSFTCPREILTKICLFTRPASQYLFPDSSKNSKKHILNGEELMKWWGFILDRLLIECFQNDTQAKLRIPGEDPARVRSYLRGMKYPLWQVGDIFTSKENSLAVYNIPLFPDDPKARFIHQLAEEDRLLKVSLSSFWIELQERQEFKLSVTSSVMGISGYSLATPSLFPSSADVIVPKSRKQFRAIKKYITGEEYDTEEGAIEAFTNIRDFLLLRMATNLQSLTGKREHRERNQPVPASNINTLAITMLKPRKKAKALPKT

[5] = biological target: T1, Histone acetyltransferase SAS2 (Saccharomyces cerevisiae (strain ATCC 204508 / S288c) (Baker's yeast)) (UniProt P40963); assay: Inhibition of Vps75-stimulated recombinant Saccharomyces cerevisiae 6xHis-tagged histone acetyltransferase Rtt109 using H3n21 peptide and acetyl-coenzyme A as substrate assessed as release of coenzyme A at 56 1.3 nM incubated for 5 mins prior to acetyl-coenzyme A addition measured every 2 mins for 10 mins by ThioGlo1 assay relative to control
T1 sequence (whole entry): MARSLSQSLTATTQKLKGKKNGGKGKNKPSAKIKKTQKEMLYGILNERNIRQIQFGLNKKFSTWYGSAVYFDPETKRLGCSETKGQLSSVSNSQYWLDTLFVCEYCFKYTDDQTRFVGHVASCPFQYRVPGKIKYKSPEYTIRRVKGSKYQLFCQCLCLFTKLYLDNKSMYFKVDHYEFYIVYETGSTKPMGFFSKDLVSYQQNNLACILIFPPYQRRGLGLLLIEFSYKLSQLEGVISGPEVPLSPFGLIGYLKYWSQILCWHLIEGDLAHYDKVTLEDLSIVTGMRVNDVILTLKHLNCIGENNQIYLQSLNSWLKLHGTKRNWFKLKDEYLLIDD

[6] = biological target: Histone acetyltransferase RTT109 (Saccharomyces cerevisiae) (UniProt Q07794); assay: Inhibition of Vps75-stimulated recombinant Saccharomyces cerevisiae 6xHis-tagged histone acetyltransferase Rtt109 using H3n21 peptide as substrate assessed as release of coenzyme A at […] by ThioGlo1 assay relative to control; parameters: scale not given: the % may be the effect or the level left
Candida albicans [7] = assay: Inhibition of histone acetyltransferase Rtt109 in Candida albicans assessed as inhibition of H3K56 acetylation
[8] = biological target: Histone acetyltransferase p300 (Homo sapiens) (UniProt Q09472); assay: Inhibition of N-terminal 6xHis-Flag epitope-tagged histone acetyltransferase p300 catalytic domain (1195 to 1810) (unknown origin) expressed in Escherichia coli BL21 using (H3-H4)2 peptide and acetyl-coenzyme A as substrate assessed as inhibition of lysine acetylation incubated for 5 mins prior to acetyl-coenzyme A addition measured after 30 mins by ELISA
In short: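 p300 (15 µg/ml) with […] (H3-H4)2 tetramers. Pre-incubated 5 min with compound or DMSO, then started with 15 µM acetyl-CoA. Run 30 min at 30°C. Lysine acetylation detected by ELISA with a polyclonal anti-acetyllysine antibody.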

[9] = biological target: T2, Lysine-specific demethylase 4A (Homo sapiens, UniProt O75164); assay: Inhibition of JMJD2A tudor domain (unknown origin) using histone H4 peptide trimethylated on lysine 20 as substrate
T2 sequence (O75164 whole entry): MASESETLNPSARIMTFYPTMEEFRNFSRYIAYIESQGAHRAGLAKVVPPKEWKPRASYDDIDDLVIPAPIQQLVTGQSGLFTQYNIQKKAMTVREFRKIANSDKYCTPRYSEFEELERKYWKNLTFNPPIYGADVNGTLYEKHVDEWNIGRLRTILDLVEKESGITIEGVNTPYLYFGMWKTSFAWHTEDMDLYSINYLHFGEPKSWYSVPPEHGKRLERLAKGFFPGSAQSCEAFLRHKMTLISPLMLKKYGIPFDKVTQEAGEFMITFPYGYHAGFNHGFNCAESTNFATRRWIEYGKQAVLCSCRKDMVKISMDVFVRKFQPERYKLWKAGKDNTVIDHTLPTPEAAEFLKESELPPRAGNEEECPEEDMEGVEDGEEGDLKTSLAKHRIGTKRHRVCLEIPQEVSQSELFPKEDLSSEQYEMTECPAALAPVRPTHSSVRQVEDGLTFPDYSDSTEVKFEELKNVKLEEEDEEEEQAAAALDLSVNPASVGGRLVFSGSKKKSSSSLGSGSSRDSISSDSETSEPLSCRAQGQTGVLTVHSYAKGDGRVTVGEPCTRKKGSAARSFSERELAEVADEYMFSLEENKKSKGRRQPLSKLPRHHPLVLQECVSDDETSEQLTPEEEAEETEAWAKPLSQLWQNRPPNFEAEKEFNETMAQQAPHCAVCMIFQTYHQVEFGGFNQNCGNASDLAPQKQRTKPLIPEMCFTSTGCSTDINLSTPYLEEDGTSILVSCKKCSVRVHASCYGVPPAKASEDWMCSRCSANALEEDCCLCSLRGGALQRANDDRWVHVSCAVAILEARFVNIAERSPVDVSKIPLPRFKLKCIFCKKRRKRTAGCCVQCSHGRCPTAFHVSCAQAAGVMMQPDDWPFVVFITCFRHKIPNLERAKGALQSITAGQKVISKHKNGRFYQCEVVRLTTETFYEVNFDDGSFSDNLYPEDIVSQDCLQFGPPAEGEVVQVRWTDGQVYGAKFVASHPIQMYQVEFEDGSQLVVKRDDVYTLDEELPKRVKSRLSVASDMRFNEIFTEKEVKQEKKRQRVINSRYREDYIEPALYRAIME

[10] = tested on: Rtt109 (Saccharomyces cerevisiae); assay: Inhibition of Vps75-stimulated recombinant Saccharomyces cerevisiae 6xHis-tagged histone acetyltransferase Rtt109 using H3n21 peptide and acetyl-coenzyme A as substrate assessed as release of CoA at 0.1 to 1 uM preincubated for 5 mins with H3n21 followed by acetyl-coenzyme A addition measured after …

inhibition [10]: Active
SMILES: CCC1(c2ccccc2)NC(=O)N(CC(=O)N(C)Cc2c(F)cccc2Cl)C1=O (stereo unspecified)

inhibition [1]: inactive
SMILES: CN(Cc1c(F)cccc1Cl)C(=O)CN1C(=O)NC2(CCCCc3ccccc32)C1=O (stereo unspecified)

inhibition [1]: inactive
SMILES: CCCC1(c2ccccc2)NC(=O)N(Cc2ccc(F)cc2Cl)C1=O (stereo unspecified)

More lines, now with the values behind:

SMILES: CCCCC1(c2ccccc2)NC(=O)N(CC(=O)NCc2ccc(Cl)cc2Cl)C1=O (stereo unspecified)
inhibition [1]: inactive

SMILES: CCCC1(c2ccccc2)NC(=O)N(Cc2c(F)cccc2Cl)C1=O (stereo unspecified)
inhibition [1]: inactive

SMILES: CCC1(c2ccc(F)cc2)NC(=O)N(CC(=O)NCc2ccc(Cl)cc2Cl)C1=O (stereo unspecified)
inhibition [1]: inactive

SMILES: CC(C)c1ccc(C2(C)NC(=O)N(CC(=O)N(C)Cc3c(F)cccc3Cl)C2=O)cc1 (stereo unspecified)
inhibition [1]: inactive

SMILES: CCC[C@]1(c2ccccc2)NC(=O)N(CC(=O)N(C)Cc2c(F)cccc2Cl)C1=O
inhibition [2]: inactive
inhibition (Candida albicans [3]): inactive
Activity [4]: 33%
inhibition [5]: 50%
Activity [6]: 47%
inhibition (Candida albicans [7]): inactive
inhibition [8]: inactive
IC50 [9]: 25 µM

SMILES: CC(C)CC1(c2ccccc2)NC(=O)N(CC(=O)NCc2ccc(Cl)cc2Cl)C1=O (stereo unspecified)
inhibition [1]: inactive
